According to ChEMBL document CHEMBL1151475, “Thiopurine drugs azathioprine and 6-mercaptopurine inhibit Mycobacterium paratuberculosis growth in vitro” (2008):

Columns and labels:
Assay type in all cases: functional
[1] = system: Mycobacterium avium subsp. paratuberculosis; assay: Antituberculosis activity against Mycobacterium paratuberculosis ATCC 19698 isolated from bovine assessed as lowest drug level producing inhibition at 10^6 CFU of inoculum by MGIT 960 susceptibility test
In short: (§1)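 M. paratuberculosis ATCC 19698 at 10^6 CFU per MGIT ParaTB tube in duplicate, drugs at final 1.0–64.0 μg/ml, 37°C in MGIT 960. Inhibition is the lowest concentration whose time to detection exceeds the 1:100 diluted-inoculum solvent control. No detectable growth means the tube never signals positive through 56 days.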

[2] = system: Mycobacterium avium subsp. paratuberculosis; assay: Antituberculosis activity against Mycobacterium paratuberculosis ATCC 19698 isolated from bovine assessed as lowest drug level producing inhibition at 10^6 CFU of inoculum by agar counting method
In short: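 ATCC 19698 at 10^6 CFU was exposed to drug (1.0–64.0 μg/ml) in MGIT ParaTB medium at 37°C. Aliquots taken at 3 and 5 days were centrifuged, resuspended in PBS and declumped with glass beads. Serial dilutions were plated in quadruplicate on 7H10/OADC/mycobactin J and counted after 8 weeks. Inhibition is the lowest concentration giving a 2 log10 (99%) CFU reduction.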

[3] = system: Mycobacterium avium subsp. paratuberculosis; assay: Antituberculosis activity against Mycobacterium paratuberculosis ATCC 19698 isolated from bovine assessed as minimum drug level resulting in no detectable growth at 10^6 CFU of inoculum after 56 days by MGIT 960 susceptibility test; in short: as §1

Row | SMILES | Activity [1] [µg/mL] | Activity [2] [µg/mL] | Activity [3] [µg/mL]
1 | CCn1cc(C(=O)O)c(=O)c2ccc(C)nc21 [NALIDIXIC ACID] | >64 | >64 | >64
2 | CO[C@H]1/C=C/O[C@@]2(C)Oc3c(C)c(O)c4c(O)c(c(/C=N/N5CCN(C)CC5)c(O)c4c3C2=O)NC(=O)/C(C)=C\C=C\[C@H](C)[C@H](O)[C@@H](C)[C@@H](O)[C@@H](C)[C@H](OC(C)=O)[C@@H]1C [RIFAMPIN] | 2 | 2 | >64
3 | Nc1ccc(S(=O)(=O)Nc2ccccn2)cc1 [SULFAPYRIDINE] | >64 | >64 | >64
4 | O=C(O)c1cc(/N=N/c2ccc(S(=O)(=O)Nc3ccccn3)cc2)ccc1O [SULFASALAZINE] | >64 | >64 | >64
